Measurements published in ChEMBL document CHEMBL1129750, “Bicyclic N-hydroxyurea inhibitors of 5-lipoxygenase: pharmacodynamic, pharmacokinetic, and in vitro metabolic studies characterizing N-hydroxy-N-(2,3-dihydro-6-(phenylmethoxy)-3-benzofuranyl)urea” (J Med Chem, 1996).
Calls of active or inactive are those of the source. The calls are words filed in the database; no cut-off is given here.

Assays:
[1] = target: T1, Polyunsaturated fatty acid 5-lipoxygenase (Mus musculus) (UniProt P48999); assay: Inhibition of leukotriene formation in A-23187-stimulated mouse whole blood using […] ex vivo, activity expressed as percent of control.; type: functional, tissue-based; set-up: scale not given: the % may be the effect or the level left
T1 sequence (whole entry): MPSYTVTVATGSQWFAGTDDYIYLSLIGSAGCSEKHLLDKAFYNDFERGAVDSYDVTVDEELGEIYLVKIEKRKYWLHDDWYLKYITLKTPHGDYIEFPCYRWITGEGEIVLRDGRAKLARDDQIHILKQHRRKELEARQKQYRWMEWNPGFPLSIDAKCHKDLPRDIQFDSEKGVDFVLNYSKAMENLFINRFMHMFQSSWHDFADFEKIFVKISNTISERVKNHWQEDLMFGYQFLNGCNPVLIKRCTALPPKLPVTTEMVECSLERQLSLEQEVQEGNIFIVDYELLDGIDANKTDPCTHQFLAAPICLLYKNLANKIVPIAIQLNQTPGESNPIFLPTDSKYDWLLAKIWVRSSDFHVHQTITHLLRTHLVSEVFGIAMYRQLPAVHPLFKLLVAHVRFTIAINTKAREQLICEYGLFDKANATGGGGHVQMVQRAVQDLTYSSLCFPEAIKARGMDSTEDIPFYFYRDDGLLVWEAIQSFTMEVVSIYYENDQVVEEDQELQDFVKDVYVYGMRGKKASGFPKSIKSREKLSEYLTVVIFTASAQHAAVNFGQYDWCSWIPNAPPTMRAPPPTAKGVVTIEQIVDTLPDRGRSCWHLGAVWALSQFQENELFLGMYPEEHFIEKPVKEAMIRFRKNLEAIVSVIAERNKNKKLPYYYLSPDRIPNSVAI

[2] = target: T2, Polyunsaturated fatty acid 5-lipoxygenase (Rattus norvegicus, UniProt P12527); assay: Inhibitory activity against rat 5-lipoxygenase by using continuous oxygen consumption assay.
T2 sequence (P12527 whole entry): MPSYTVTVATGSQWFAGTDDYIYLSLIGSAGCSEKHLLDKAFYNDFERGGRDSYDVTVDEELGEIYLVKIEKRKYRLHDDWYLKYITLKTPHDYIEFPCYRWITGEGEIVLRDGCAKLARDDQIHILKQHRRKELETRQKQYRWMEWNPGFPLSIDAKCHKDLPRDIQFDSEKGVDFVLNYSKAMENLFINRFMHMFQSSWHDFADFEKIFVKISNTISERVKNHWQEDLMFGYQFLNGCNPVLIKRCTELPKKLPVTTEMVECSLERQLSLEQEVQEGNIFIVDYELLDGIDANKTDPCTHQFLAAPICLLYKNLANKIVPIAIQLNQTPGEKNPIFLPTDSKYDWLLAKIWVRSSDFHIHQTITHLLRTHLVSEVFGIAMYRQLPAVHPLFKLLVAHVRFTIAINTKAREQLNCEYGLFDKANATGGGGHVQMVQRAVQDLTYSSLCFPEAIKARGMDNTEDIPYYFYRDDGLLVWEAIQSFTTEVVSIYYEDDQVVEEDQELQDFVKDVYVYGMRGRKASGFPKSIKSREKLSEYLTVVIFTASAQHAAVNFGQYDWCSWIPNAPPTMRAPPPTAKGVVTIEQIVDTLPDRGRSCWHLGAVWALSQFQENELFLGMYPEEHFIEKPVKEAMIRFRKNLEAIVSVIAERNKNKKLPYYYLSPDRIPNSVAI
Outline: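 Semipurified cytosolic 5-LO from rat basophilic leukemia (RBL-1) cells; continuous oxygen-electrode assay of oxygen consumption; IC50.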

[3] = test system: Mus musculus; assay: Percentage inhibition of LTB4 after 6 hr at dose 6 mg/kg in mouse; type: functional
[4] = test system: Mus musculus; assay: Compound was tested to inhibit Leukotriene formation in mouse sensitized with 1BD8 cells after 7 hr of compound administration, activity expressed as percent of control; type: functional; set-up: concentration or dose not given beside the values
[5] = species: Mus musculus; assay: Compound was tested to inhibit Leukotriene formation in A-23187-stimulated mouse whole blood using […] ex vivo; type: functional
[6] = species: Homo sapiens; assay: Compound was tested to inhibit Leukotriene formation in A-23187-stimulated human whole blood using LTB4 specific RIA in vitro; type: functional
Outline: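 Human whole blood stimulated with A23187; LTB4 measured by specific radioimmunoassay. IC50 with 95% confidence limits from linear regression.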

[7] = test system: Mus musculus; assay: Maximum inhibition of LTB4 at dose 6 mg/kg in mouse; type: functional
[8] = species: Mus musculus; assay: Inhibition of Leukotriene formation in mouse adoptive peritoneal anaphylaxis assay ex vivo; type: functional
[9] = species: Mus musculus; assay: Compound was tested to inhibit Leukotriene formation in A-23187-stimulated mouse whole blood using […] ex vivo, activity expressed as percent of control; NS=No Stastistical Significance; type: functional, organism-based
[10] = Compound was administered intravenously in mouse to evaluate plasma clearance values; type: ADME, organism-based; settings: iv, read-out: Clp
Outline: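 Male CD-1 mice given 0.5 mg/kg IV by lateral tail vein over 5–10 s, in ethanol/propylene glycol 30:70 v/v; N = 3 per time point with terminal sampling under ether. Plasma HPLC, LOQ 0.05 μg/mL. Mean concentration per time point before noncompartmental analysis. Half-life from slope of log-concentration profile; CLp = dose/AUC.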

[11] = Compound was administered intravenously in monkey to evaluate plasma clearance values; type: ADME, organism-based; settings: simiiformes, plasma, iv; read-out: Clp
Outline: (§1)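 IV infusion over 15 min via saphenous (monkey) or cephalic (dog) vein catheter, 1–1.4 mg/kg in 7.5% (w/v) aqueous (2-hydroxypropyl)-β-cyclodextrin; male cynomolgus monkeys and beagle dogs, N = 3. Chilled plasma analysed by HPLC. Noncompartmental parameters were estimated per animal and then averaged. CLp = dose/AUC, with AUC by linear/log-linear trapezoidal rule.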

[12] = test system: Canis familiaris; assay: Compound was administered intravenously in dog to evaluate plasma clearance values; type: ADME, organism-based, Canis lupus familiaris; settings: in vivo, iv; outline: as §1
[13] = test system: Mus musculus; assay: Percentage inhibition of LTB4 after 6 hr at dose 10 mg/kg in mouse; type: functional
[14] = test system: Mus musculus; assay: Maximum inhibition of LTB4 at dose 10 mg/kg in mouse; type: functional
[15] = test system: Mus musculus; assay: Percentage inhibition of LTB4 after 6 hr at dose 3 mg/kg in mouse; NS=No Stastistical Significance; type: functional, organism-based; set-up: dose 3 mg/kg
[16] = test system: Mus musculus; assay: Maximum inhibition of LTB4 at dose 3 mg/kg in mouse; type: functional
[17] = species: Homo sapiens; assay: Glucuronidation rates in human liver microsomes; type: functional
Outline: (§2)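 Liver microsomes (fresh male CD-1 mouse >10 weeks, or frozen human donor) at 0.25–1.0 mg/mL protein. Incubated with 2.5 mM substrate, 15 mM [14C]UDP-glucuronic acid, 10 mM MgCl2 and 2% BSA in 100 mM sodium phosphate pH 7.4, at 37 °C for 1–4 h. Stopped with 20% acetonitrile; glucuronide quantified by HPLC. Mean of duplicates.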

[18] = species: Mus musculus; assay: Glucuronidation rates in mouse liver microsomes; type: functional; outline: as §2
[19] = species: Mus musculus; assay: Glucuronidation rates in mouse liver microsomes; not detected; type: functional; outline: as §2
[20] = Mus musculus, Blood, read-out: ED50

Compound | Activity [1] | IC50 [2] | further results
NC(=O)N(O)C1CCn2c1cc1cc(Oc3ccccc3)ccc12 (configuration not stated) | -58% | 520 nM | –
NC(=O)N(O)C1COc2cc(OCc3ccccc3)ccc21 (stereo in doubt; 1a) [listing 1 of 2 here] | – | – | inhibition in vivo at 6 mg/kg [3]: 87%; Activity [4]: -55%; ED50 [5]: 3.9 mg/kg; IC50 [6]: 4300 nM; Max inhibition [7]: 91; ED50 ([8]; Mus musculus): 3.9 mg/kg
COc1ccc2c(c1)CCCC2N(O)C(N)=O (configuration not stated) | – | 48000 nM | Activity [9]: inactive
NC(=O)N(O)C1CCCc2cc(OCc3ccccc3)ccc21 (single isomer, unassigned; (-)) | – | 1300 nM | –
NC(=O)N(O)C1COc2cc(OCc3ccccc3)ccc21 (single isomer, unassigned; (+)) [listing 1 of 2 here] | – | – | clearance [10]: 8.6 mL/min; ED50 [5]: 0.9 mg/kg; clearance [11]: 6.1 mL/min; Clp [12]: 3.5 mL/min
NC(=O)N(O)C1CCc2cc(OCc3ccccc3)ccc21 (stereo in doubt; 2a) [listing 1 of 2 here] | – | 780 nM | Activity [4]: -31%; ED50 [5, 20]: 2.6 mg/kg; ED50 ([8]; Mus musculus): 4 mg/kg
NC(=O)N(O)C1CCc2cc(OCc3ccccc3)ccc21 (stereo in doubt; 2a) [listing 2 of 2 here] | -85% | – | –
NC(=O)N(O)C1COc2cc(OCc3ccccc3)ccc21 (stereo in doubt; 1a) [listing 2 of 2 here] | -100% | – | –
COc1ccc(COc2ccc3c(c2)CCCC3N(O)C(N)=O)cc1 (configuration not stated) | -81% | 500 nM | Activity [4]: -13%; ED50 [5, 20]: 4.8 mg/kg; ED50 ([8]; Mus musculus): 4.8 mg/kg
NC(=O)N(O)C1CCCc2cc(-c3ccccc3)ccc21 (configuration not stated) | -52% | 3000 nM | –
CCc1ccc2c(c1)cc1n2CCC1N(O)C(N)=O (configuration not stated) | – | – | Activity [9]: inactive
NC(=O)N(O)C1CCCc2cc(OCc3ccc(Cl)cc3)ccc21 (configuration not stated) | -70% | 2200 nM | Activity [4]: 0%; ED50 [5, 20]: 4.5 mg/kg; ED50 ([8]; Mus musculus): 4.5 mg/kg
Cc1c2n(c3ccc(Oc4ccccc4)cc13)CCC2N(O)C(N)=O (configuration not stated) | -26% | – | –
NC(=O)N(O)C1CCn2c1cc1ccccc12 (configuration not stated) | -74% | 10000 nM | –
Cc1c2n(c3ccc(C(C)C)cc13)CCC2N(O)C(N)=O (configuration not stated) | – | 1700 nM | Activity [9]: inactive
COc1ccc(COc2ccc3c(c2)OCC3N(O)C(N)=O)cc1 (configuration not stated) | -73% | 2700 nM | ED50 [5, 20]: 9.8 mg/kg
NC(=O)N(O)C1CCn2c1cc1cc(Cl)ccc12 (configuration not stated) | – | 1300 nM | –
NC(=O)N(O)C1CCc2cc(OCc3ccccc3)ccc21 (stereo in doubt; (-)2a) [listing 1 of 2 here] | – | 620 nM | –
NC(=O)N(O)C1CCCc2cc(OCc3ccccc3)ccc21 (single isomer, unassigned; (+)) [listing 1 of 2 here] | – | 760 nM | –
NC(=O)N(O)C1CCCc2cc(CCc3ccccc3)ccc21 (configuration not stated) | – | 600 nM | Activity [9]: inactive

Compound | Activity [1] | IC50 [2] | further results
COc1ccc(COc2ccc3c(c2)CCC3N(O)C(N)=O)cc1 (configuration not stated) | – | 1400 nM | Activity [9]: inactive
NC(=O)N(O)C1CCCc2c(OCc3ccccc3)cccc21 (configuration not stated) | -44% | 910 nM | –
NC(=O)N(O)C1COc2cc(Oc3ccccc3)ccc21 (configuration not stated) | -56% | 3300 nM | –
NC(=O)N(O)C1CCCc2cc(OCc3ccccc3)ccc21 (single isomer, unassigned; (+)) [listing 2 of 2 here] | 28% | – | –
NC(=O)N(O)C1CCc2cc(OCc3ccccc3)ccc21 (stereo in doubt; (-)2a) [listing 2 of 2 here] | 0.9% | – | –
NC(=O)N(O)C1CCCc2c(Oc3ccccc3)cccc21 (configuration not stated) | -57% | 840 nM | –
NC(=O)N(O)C1CCn2c1cc1cc(OCc3ccccc3)ccc12 (configuration not stated) | -68% | 650 nM | Activity [4]: -8%; ED50 [5, 20]: 1.8 mg/kg; ED50 [8]: 1.8 mg/kg
NC(=O)N(O)C1CCc2cc(Oc3ccccc3)ccc21 (configuration not stated) | -88% | 850 nM | inhibition in vivo at 10 mg/kg [13]: 57%; ED50 [5, 20]: 6.4 mg/kg; Max inhibition [14]: 88
NC(=O)N(O)C1COc2ccc(Oc3ccccc3)cc21 (configuration not stated) | -64% | 3500 nM | inhibition [15]: inactive; Max inhibition [16]: 67; ED50 [5, 20]: 1.9 mg/kg
NC(=O)N(O)C1CCCc2c1ccc1ccccc21 (configuration not stated) | – | 5600 nM | –
NC(=O)N(O)C1COc2cc(OCc3ccccc3)ccc21 (single isomer, unassigned; (-)) | – | – | Rate of formation (nM (mg of protein)-1) [17]: 60.3; Rate of formation (nM (mg of protein)-1) [18]: 5.9
NC(=O)N(O)C1CCc2cc(OCc3ccccc3)ccc21 (single isomer, unassigned; (+)) | – | 880 nM | –
NC(=O)N(O)C1COc2cc(OCc3ccccc3)ccc21 (single isomer, unassigned; (+)) [listing 2 of 2 here] | – | – | Rate of formation (nM (mg of protein)-1) [17]: 2.5; Rate of formation [19]: inactive
NC(=O)N(O)C1CCc2cccc(Oc3ccccc3)c21 (configuration not stated) | – | 5600 nM | –
NC(=O)N(O)C1CCCc2cc(OCc3ccc4ccccc4c3)ccc21 (configuration not stated) | – | 500 nM | Activity [9]: inactive
NC(=O)N(O)C1CCCc2ccccc21 (configuration not stated) | -30% | 29000 nM | –
NC(=O)N(O)C1CCCc2ccc(OCc3ccccc3)cc21 (configuration not stated) | – | 1000 nM | Activity [9]: inactive
NC(=O)N(O)C1CCCc2cc(OCc3ccccc3)ccc21 (stereo in doubt; 3a) | -67% | – | –
NC(=O)N(O)C1COc2c1ccc1ccccc21 (configuration not stated) | – | 4200 nM | –
